These results are taken from ChEMBL document CHEMBL4118021, “Studies of TAK1-centered polypharmacology with novel covalent TAK1 inhibitors” (Bioorg Med Chem, 2017).

Molecules are shown by their SMILES. The source made the active and inactive calls. No cut-off for these calls is given here.

The target in assay [1] is T1, Mitogen-activated protein kinase kinase kinase 7 (Homo sapiens) (UniProt O43318).
T1 sequence (whole entry): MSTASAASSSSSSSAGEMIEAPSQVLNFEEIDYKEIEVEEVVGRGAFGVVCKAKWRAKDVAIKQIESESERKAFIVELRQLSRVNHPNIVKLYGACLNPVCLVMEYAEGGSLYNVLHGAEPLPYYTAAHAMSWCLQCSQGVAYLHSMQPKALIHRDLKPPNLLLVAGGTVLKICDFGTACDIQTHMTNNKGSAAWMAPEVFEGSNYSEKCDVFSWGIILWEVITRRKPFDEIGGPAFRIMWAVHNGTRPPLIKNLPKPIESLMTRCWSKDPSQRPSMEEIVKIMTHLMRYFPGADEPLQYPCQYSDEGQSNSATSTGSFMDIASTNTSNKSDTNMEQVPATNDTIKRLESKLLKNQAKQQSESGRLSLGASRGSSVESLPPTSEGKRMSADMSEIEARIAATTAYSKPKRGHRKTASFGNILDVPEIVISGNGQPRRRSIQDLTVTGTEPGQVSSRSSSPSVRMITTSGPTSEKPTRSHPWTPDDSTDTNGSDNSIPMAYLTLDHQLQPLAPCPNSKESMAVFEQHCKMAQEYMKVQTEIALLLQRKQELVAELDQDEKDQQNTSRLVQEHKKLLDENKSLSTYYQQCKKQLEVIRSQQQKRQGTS
Put plainly: Inhibition of biotin-labeled N-(2-(2-(2-(2-(4-(4-((4-((2-Acrylamidophenyl)amino)-5-chloropyrimidin-2-yl)amino)phenyl)piperazin-1-yl)ethoxy)ethoxy)ethoxy)ethyl)-5-((3aS,4S,6aR)-2-oxohexahydro-1H-thieno[3,4-d]imidazol-4-yl)pentanamide probe binding to TAK1 in human NCI-H358 cells at 10 uM after 6 hrs by immunoblot based competitive pull down assay. It is filed as cell-based. The gist of the method: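 H358 cells given 1 or 10 μM compound for 6 h, medium removed, cells rinsed twice with cold PBS and lysed in MPER buffer. Lysates incubated overnight at 4 °C with 1 μM biotinylated covalent probe, captured on streptavidin beads, and TAK1 recovery assessed by immunoblotting with anti-TAK1 antibody.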
(In general: In western blotting, separated proteins are transferred to a membrane and probed.)

In assay [2] the target is Inhibitor of nuclear factor kappa-B kinase subunit epsilon (Homo sapiens) (UniProt Q14164). Put plainly: Inhibition of IKKe in human SKCO1 cells at 1 uM after 4 hrs using biotin labeled DIKPGNIMR probe by mass-spectrometric analysis relative to control. Format: cell-based.
Assay [3] deals with Serine/threonine-protein kinase Nek8 (Homo sapiens) (UniProt Q86SG6). Briefly: Inhibition of NEK8 in human SKCO1 cells at 1 uM after 4 hrs using biotin labeled DLKTQNILLDK probe by mass-spectrometric analysis relative to control. It is filed as cell-based.
The target in assay [4] is BMP-2-inducible protein kinase (Homo sapiens) (UniProt Q9NSY1). Briefly: Inhibition of human BIKE (34 to 329 residues) expressed in bacterial expression system assessed as enzyme activity at 10 uM by KINOMEScan assay relative to control. Set-up: scale not given: the % may be the effect or the level left. In outline:
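In vitro ATP-site competition binding assay (KinomeScan) across a panel of 456 kinases. Compound was tested at 1 and 10 μM. The read-out is the binding inhibition score relative to control.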

In assay [5] the target is Protein disulfide-isomerase (Homo sapiens) (UniProt P07237). Put plainly: Binding affinity to P4HB in human NCI-H358 cells at 1 uM by mass spectrometry based pull down assay. It is filed as cell-based.
The target of assay [6] is T-complex protein 1 subunit theta (Homo sapiens) (UniProt P50990). Put plainly: Binding affinity to CCT8 in human NCI-H358 cells at 1 uM by mass spectrometry based pull down assay. It is filed as cell-based.
Assay [7] deals with Glycogen synthase kinase-3 alpha (Homo sapiens) (UniProt P49840). Briefly: Binding affinity to GSK3A in human NCI-H358 cells at 1 uM by mass spectrometry based pull down assay. It is filed as cell-based.
For assay [8], the target named is Spermidine synthase (Homo sapiens) (UniProt P19623). Briefly: Binding affinity to SRM in human NCI-H23 cells at 1 uM by mass spectrometry based pull down assay. It is filed as cell-based.
The target in assay [9] is Proteasome subunit beta type-6 (Homo sapiens) (UniProt P28072). Briefly: Binding affinity to PSMB6 in human NCI-H358 cells at 1 uM by mass spectrometry based pull down assay. Format: cell-based.
Assay [10] concerns the target Histone H3.2 (Homo sapiens) (UniProt Q71DI3). Put plainly: Binding affinity to HIST2H3A in human NCI-H23 cells at 1 uM by mass spectrometry based pull down assay. Format: cell-based.
Another assay concerns NCI-H23. Briefly: Binding affinity to PSMA3 in human NCI-H23 cells at 1 uM by mass spectrometry based pull down assay. Format: cell-based.
Assay [11] concerns the target Trifunctional enzyme subunit alpha, mitochondrial (Homo sapiens) (UniProt P40939). Briefly: Binding affinity to HADHA in human NCI-H358 cells at 1 uM by mass spectrometry based pull down assay. It is filed as cell-based.
The target in assay [12] is T2, Mitogen-activated protein kinase kinase kinase 7 (Homo sapiens, UniProt O43318).
T2 sequence (O43318 whole entry): T1 sequence (whole entry)
Put plainly: Inhibition of TAK1 (unknown origin) after 60 mins by biochemical assay.

For assay [13], the target named is Mitotic interactor and substrate of PLK1 (Homo sapiens) (UniProt Q8IVT2). Put plainly: Binding affinity to MISP in human NCI-H358 cells at 1 uM by mass spectrometry based pull down assay. It is filed as cell-based.
The target of assay [14] is Pyruvate dehydrogenase E1 component subunit beta, mitochondrial (Homo sapiens) (UniProt P11177). Briefly: Binding affinity to PDHB in human NCI-H23 cells at 1 uM by mass spectrometry based pull down assay. It is filed as cell-based.
Assay [15] deals with Importin subunit beta-1 (Homo sapiens) (UniProt Q14974). Briefly: Binding affinity to KPNB1 in human NCI-H358 cells at 1 uM by mass spectrometry based pull down assay. Format: cell-based.
Assay [16] deals with Importin-5 (Homo sapiens) (UniProt O00410). Put plainly: Binding affinity to IPO5 in human NCI-H358 cells at 1 uM by mass spectrometry based pull down assay. It is filed as cell-based.
In assay [17] the target is Vesicle-trafficking protein SEC22b (Homo sapiens) (UniProt O75396). Put plainly: Binding affinity to SEC22B in human NCI-H358 cells at 1 uM by mass spectrometry based pull down assay. It is filed as cell-based.
For assay [18], the target named is Tubulin alpha-1A chain (Homo sapiens) (UniProt Q71U36). Put plainly: Binding affinity to TUBA1A in human NCI-H23 cells at 1 uM by mass spectrometry based pull down assay. Format: cell-based.
Assay [19] concerns the target Membrane-associated progesterone receptor component 1 (Homo sapiens) (UniProt O00264). Briefly: Binding affinity to PGRMC1 in human NCI-H23 cells at 1 uM by mass spectrometry based pull down assay. It is filed as cell-based.
The target of assay [20] is DNA replication licensing factor MCM6 (Homo sapiens) (UniProt Q14566). Put plainly: Binding affinity to MCM6 in human NCI-H23 cells at 1 uM by mass spectrometry based pull down assay. Format: cell-based.
Assay [21] addresses Thioredoxin reductase 1, cytoplasmic (Homo sapiens) (UniProt Q16881). Briefly: Binding affinity to TXNRD1 in human NCI-H358 cells at 1 uM by mass spectrometry based pull down assay. It is filed as cell-based.
For assay [22], the target named is U5 small nuclear ribonucleoprotein 200 kDa helicase (Homo sapiens) (UniProt O75643). Briefly: Binding affinity to SNRNP200 in human NCI-H23 cells at 1 uM by mass spectrometry based pull down assay. It is filed as cell-based.
Assay [23] concerns the target Prostaglandin reductase 1 (Homo sapiens) (UniProt Q14914). Briefly: Binding affinity to PTGR1 in human NCI-H23 cells at 1 uM by mass spectrometry based pull down assay. Format: cell-based.

Sequence of Pyruvate dehydrogenase E1 component subunit beta, mitochondrial (Homo sapiens) (P11177 whole entry): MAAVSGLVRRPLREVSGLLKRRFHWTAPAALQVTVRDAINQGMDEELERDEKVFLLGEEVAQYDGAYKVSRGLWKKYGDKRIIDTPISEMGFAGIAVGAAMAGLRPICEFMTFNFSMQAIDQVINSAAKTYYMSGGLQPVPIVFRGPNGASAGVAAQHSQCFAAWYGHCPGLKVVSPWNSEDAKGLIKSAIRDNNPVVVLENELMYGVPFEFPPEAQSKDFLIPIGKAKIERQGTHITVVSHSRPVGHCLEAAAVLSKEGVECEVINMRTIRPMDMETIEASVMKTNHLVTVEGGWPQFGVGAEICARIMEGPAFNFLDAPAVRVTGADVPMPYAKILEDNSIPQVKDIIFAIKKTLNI
Sequence of T-complex protein 1 subunit theta (Homo sapiens) (P50990 whole entry, one chain of several): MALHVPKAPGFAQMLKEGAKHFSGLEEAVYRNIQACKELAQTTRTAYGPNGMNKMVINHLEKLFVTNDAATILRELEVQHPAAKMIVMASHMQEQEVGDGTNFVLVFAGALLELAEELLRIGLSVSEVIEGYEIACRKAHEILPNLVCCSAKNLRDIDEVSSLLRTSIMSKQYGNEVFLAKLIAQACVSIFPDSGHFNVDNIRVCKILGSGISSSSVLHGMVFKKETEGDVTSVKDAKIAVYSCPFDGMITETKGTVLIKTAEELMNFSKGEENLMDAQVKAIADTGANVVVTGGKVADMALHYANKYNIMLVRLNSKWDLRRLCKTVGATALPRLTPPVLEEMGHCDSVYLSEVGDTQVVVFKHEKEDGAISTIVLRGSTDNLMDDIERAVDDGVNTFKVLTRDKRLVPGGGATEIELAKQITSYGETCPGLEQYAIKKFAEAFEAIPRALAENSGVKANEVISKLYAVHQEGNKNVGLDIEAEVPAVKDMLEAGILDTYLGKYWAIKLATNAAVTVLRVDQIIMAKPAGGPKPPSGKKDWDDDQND
Sequence of Membrane-associated progesterone receptor component 1 (Homo sapiens) (O00264 whole entry): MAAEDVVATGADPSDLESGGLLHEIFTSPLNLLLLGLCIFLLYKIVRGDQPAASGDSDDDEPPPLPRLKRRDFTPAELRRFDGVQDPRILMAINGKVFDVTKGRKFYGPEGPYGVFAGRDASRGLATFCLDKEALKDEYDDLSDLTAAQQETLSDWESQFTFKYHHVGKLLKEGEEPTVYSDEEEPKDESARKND
Sequence of Prostaglandin reductase 1 (Homo sapiens) (Q14914 whole entry): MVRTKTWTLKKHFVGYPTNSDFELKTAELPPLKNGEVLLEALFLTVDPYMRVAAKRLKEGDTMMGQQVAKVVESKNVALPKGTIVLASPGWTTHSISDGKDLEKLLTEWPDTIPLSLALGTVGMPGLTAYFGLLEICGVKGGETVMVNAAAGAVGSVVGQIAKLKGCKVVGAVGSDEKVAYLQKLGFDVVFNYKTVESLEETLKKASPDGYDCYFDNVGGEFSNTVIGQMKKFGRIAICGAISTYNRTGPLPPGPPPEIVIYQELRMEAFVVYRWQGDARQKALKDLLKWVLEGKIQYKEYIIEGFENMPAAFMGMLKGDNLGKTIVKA
Sequence of Mitotic interactor and substrate of PLK1 (Homo sapiens) (Q8IVT2 whole entry): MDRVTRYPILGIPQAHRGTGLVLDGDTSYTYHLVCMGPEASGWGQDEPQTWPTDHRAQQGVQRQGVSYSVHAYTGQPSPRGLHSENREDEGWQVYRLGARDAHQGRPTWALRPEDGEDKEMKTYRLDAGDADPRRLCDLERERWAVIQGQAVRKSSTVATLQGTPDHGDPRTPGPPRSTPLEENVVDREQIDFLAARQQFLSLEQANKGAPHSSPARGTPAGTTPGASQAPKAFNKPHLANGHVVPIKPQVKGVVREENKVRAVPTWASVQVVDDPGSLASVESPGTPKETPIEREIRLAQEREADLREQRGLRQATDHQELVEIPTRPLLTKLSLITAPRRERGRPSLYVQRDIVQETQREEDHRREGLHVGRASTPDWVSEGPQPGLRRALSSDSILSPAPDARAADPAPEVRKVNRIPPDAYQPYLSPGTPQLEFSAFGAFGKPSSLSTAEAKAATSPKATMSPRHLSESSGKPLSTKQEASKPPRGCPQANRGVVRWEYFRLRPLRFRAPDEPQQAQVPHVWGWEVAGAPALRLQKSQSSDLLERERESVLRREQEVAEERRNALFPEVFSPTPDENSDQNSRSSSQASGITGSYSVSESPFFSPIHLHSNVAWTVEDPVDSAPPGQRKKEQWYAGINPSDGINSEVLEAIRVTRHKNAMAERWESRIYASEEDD
Sequence of Importin subunit beta-1 (Homo sapiens) (Q14974 whole entry): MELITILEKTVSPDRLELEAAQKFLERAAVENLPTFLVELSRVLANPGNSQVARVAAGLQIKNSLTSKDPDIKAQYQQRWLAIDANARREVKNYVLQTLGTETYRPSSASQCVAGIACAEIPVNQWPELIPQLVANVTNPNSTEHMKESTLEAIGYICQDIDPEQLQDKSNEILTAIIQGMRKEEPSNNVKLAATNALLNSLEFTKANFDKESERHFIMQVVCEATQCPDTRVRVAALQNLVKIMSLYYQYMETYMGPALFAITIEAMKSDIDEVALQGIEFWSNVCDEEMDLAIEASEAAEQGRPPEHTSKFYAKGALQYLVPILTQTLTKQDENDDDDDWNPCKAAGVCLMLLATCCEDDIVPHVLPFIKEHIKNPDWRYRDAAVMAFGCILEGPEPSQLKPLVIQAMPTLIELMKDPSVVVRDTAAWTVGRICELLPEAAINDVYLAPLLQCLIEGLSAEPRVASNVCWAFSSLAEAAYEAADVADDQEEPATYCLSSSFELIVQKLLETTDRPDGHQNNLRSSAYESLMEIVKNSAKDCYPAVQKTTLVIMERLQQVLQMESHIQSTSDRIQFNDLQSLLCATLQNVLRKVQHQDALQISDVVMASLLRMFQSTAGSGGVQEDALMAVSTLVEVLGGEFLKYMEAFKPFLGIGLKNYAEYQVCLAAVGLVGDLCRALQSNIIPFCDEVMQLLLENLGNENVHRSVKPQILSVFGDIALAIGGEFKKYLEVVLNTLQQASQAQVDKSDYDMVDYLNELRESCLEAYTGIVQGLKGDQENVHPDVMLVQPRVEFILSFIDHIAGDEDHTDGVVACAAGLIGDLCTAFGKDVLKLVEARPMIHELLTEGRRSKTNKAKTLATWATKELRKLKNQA
Sequence of Spermidine synthase (Homo sapiens) (P19623 whole entry): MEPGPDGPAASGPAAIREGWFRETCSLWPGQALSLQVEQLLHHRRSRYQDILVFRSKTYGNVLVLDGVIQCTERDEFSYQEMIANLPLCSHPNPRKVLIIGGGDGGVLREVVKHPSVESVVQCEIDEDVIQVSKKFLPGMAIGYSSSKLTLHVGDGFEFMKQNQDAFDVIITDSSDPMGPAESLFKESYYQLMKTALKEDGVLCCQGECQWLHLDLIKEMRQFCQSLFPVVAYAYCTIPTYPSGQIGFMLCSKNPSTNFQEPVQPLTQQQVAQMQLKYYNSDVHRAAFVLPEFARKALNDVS
Sequence of Trifunctional enzyme subunit alpha, mitochondrial (Homo sapiens) (P40939 whole entry): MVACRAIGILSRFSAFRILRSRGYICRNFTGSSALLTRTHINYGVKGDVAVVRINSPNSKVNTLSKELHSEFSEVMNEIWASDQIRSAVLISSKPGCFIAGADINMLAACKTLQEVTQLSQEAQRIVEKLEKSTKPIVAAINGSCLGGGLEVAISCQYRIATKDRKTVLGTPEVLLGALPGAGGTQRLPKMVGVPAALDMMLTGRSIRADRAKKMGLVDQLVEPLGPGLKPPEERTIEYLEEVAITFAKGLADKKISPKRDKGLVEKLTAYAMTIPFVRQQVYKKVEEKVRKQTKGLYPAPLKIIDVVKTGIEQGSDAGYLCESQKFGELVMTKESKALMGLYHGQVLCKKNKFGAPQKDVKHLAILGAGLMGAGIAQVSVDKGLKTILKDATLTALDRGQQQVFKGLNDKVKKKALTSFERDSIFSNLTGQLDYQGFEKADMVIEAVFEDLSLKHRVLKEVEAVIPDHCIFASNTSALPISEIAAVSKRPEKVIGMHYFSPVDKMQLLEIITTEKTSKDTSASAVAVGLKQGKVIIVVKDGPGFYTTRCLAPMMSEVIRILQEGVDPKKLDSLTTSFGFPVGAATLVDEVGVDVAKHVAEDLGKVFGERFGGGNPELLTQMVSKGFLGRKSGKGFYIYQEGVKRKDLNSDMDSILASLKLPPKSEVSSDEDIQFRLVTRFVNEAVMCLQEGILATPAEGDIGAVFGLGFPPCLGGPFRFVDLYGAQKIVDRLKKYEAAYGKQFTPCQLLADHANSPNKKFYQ
Sequence of Glycogen synthase kinase-3 alpha (Homo sapiens) (P49840 2-483 limits assumed): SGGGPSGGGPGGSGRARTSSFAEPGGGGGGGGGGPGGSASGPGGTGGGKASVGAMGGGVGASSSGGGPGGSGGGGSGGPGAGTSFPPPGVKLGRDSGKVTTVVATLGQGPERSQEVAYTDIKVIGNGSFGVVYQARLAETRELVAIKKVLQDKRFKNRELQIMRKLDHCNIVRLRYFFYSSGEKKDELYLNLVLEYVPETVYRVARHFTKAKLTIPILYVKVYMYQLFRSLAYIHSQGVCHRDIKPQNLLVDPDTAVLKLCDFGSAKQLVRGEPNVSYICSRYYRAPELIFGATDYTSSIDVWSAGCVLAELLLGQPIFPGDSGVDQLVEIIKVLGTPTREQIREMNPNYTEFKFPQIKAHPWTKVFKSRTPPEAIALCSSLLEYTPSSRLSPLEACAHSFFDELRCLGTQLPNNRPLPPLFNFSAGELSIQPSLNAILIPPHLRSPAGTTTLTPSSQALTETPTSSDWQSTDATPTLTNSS
Sequence of Vesicle-trafficking protein SEC22b (Homo sapiens) (O75396 whole entry): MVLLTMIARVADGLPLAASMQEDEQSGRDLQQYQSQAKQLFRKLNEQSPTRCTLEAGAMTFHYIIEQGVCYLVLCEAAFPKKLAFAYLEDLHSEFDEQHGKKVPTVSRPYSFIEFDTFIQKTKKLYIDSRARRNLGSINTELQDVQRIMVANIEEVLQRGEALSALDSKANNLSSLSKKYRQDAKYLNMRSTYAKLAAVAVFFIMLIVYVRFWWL

In general, inhibition refers to the relative decrease from the control value, in per cent. Take `C=CC(=O)Nc1ccccc1Oc1nc(Nc2cnn(CCOC)c2)ncc1Cl`: the inhibition entry in [1] was “Active”.

Take `C=CC(=O)Nc1ccccc1Nc1nc(Nc2ccc(N3CCN(C)CC3)cc2)ncc1Cl`: the inhibition in [2] stood at 59.3%.

For `COc1cc(O)c2c(c1)/C=C/C[C@H](O)[C@H](O)C(=O)/C=C\C[C@H](C)OC2=O`, the inhibition in assay [3] was -9.5%. Further, in assay [4], the Activity was found to be 3.8%.

The IC50 is the midpoint of a concentration-inhibition curve. As to `C=CC(=O)Nc1ccccc1Nc1nc(Nc2ccc(N3CCN(CCOCCOCCOCCNC(=O)CCCC[C@@H]4SC[C@@H]5NC(=O)N[C@@H]54)CC3)cc2)ncc1Cl`, the result in [5], in assay [6], in assay [7], in assay [8], in [9] and in assay [10] was Active. Further, the outcome (with NCI-H23; in assay [11]; in [13]; in assay [14]; in assay [15]; in assay [16]) was Active. For the same molecule, the outcome in assay [17], in assay [18], in assay [19], in assay [20], in [21] and in [22] was Active. The result in assay [23] was Active. The molecule further returned an IC50 in [12] of 33 nM.
